Among the data in ChEMBL document CHEMBL4138313 (J Med Chem, 2018) are IC50, Activity and EC50 values, retold here.

What all share (format): cell-based
Series [1] concerns the target Poly [ADP-ribose] polymerase 1 (Homo sapiens, UniProt P09874). The experiment in a line: Binding affinity to PARP1 in human OVCAR8 cells assessed as reduction in [125I]-KX1 binding by gamma counting analysis.
The test system of series [2] is MEF. The experiment in a line: Cytotoxicity against mouse wild type MEF cells assessed as reduction in cell viability at 0.016 to 100 uM after 4 to 7 days by cell-titer glo assay. A digest of the protocol:
(§1)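 Cells kept at 37 °C, 5% CO2, 15% O2 in RPMI 1640 with 10% FBS and 1% penicillin/streptomycin. Seeded at 1,000 cells/well and dosed 24 h later at 100–0.016 µM. Exposure lasted 4–7 days, then viability was read by CellTiter Glo luminescence. Signal was normalized to percent survival against the mean of vehicle controls. Three repeat experiments.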

Series [3] concerns MEF. The series can be described thus: Cytotoxicity against mouse PARP1 deficient MEF cells assessed as reduction in cell viability at 0.016 to 100 uM after 4 to 7 days by cell-titer glo assay. A digest of the protocol: as §1
Series [4] concerns MEF. The experiment in a line: Cytotoxicity against mouse PARP2 deficient MEF cells expressing PARP1 assessed as reduction in cell viability at 0.016 to 100 uM after 4 to 7 days by cell-titer glo assay. The procedure, abridged: as §1
Series [5] deals with MEF. The experiment in a line: Cytotoxicity against mouse wild type MEF cells assessed as reduction in cell viability after 4 to 7 days by cell-titer glo assay.
The test system of series [6] is MEF. The experiment in a line: Cytotoxicity against mouse PARP2 deficient MEF cells expressing PARP1 assessed as reduction in cell viability after 4 to 7 days by cell-titer glo assay.
Series [7] relates to OVCAR-8. The series can be described thus: Cytotoxicity against human OVCAR8 cells assessed as cell survival at 10 uM after 4 to 7 days by cell-titer glo assay. To be noted: ovcar-8, 10 µM.
The test system of series [8] is MEF. The series can be described thus: Cytotoxicity against mouse PARP1 deficient MEF cells assessed as reduction in cell viability after 4 to 7 days by cell-titer glo assay.

Chain of Poly [ADP-ribose] polymerase 1 (P09874 whole entry): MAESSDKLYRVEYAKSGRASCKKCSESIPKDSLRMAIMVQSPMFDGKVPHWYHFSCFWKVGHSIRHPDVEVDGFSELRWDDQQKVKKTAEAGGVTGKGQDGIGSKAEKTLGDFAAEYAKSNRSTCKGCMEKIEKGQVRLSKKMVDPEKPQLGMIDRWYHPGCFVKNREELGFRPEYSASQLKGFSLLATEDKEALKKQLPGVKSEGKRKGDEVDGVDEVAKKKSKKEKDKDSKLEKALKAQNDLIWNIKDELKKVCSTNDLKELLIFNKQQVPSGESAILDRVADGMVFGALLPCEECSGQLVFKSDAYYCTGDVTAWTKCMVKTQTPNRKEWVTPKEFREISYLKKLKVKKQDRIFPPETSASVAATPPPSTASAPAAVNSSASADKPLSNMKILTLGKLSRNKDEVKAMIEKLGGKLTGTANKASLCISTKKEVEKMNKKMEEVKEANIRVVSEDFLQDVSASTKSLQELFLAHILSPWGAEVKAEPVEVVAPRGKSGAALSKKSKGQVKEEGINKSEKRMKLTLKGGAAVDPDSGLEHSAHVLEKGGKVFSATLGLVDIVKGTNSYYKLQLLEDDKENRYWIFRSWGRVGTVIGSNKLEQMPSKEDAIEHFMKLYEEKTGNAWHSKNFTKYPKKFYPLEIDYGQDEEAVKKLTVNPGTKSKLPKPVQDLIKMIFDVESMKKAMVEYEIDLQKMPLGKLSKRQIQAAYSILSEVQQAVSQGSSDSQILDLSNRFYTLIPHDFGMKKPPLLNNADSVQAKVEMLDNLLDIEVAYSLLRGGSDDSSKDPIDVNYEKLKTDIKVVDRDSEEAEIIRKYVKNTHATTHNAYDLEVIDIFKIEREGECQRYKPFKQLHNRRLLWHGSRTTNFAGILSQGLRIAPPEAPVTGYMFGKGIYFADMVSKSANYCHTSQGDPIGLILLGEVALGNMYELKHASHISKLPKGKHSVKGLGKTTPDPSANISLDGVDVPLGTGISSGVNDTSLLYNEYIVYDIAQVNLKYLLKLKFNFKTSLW

With `O=C(c1cc(Cc2n[nH]c(=O)c3ccccc23)ccc1F)N1CCC2(CNC2)C1`, in series [1], the concentration for half-maximal inhibition (IC50) (as a rule, the midpoint of a concentration-inhibition curve) came to 1.24 µM. Besides, the Activity in series [2], in series [3] and in series [4] was less than 50% in each case.
Take `CC(C)(C)OC(=O)N1CC2(C1)CN(C(=O)c1cc(Cc3n[nH]c(=O)c4ccccc34)ccc1F)C2`: the EC50 (commonly the concentration that produces a half-maximal response) in series [5] is 31.1 µM; in series [6], 24.7 µM. Besides, in series [3], the Activity was less than 50%.
As to `O=C(c1cc(Cc2n[nH]c(=O)c3ccccc23)ccc1F)N1CCC2(CC1)CCN(C(=O)C1CC1)CC2`, in series [7], the Activity result is “Non-Toxic”. In addition, the concentration for a half-maximal effect (EC50) in series [5] came out at 24.8 µM; in series [8], 49.7 µM; in series [6], 21.6 µM.
For the compound `O=C(C1CC1)N1CC2(CCN2C(=O)c2cc(Cc3n[nH]c(=O)c4ccccc34)ccc2F)C1`, the IC50 in series [1] was 0.13 µM. The 50% effective concentration (EC50) in series [5] is 53.2 µM; in series [6], 46.7 µM. In addition, the Activity in series [3] is recorded as less than 50%.
On to `CC(C)(C)OC(=O)N1CC2(CCN(C(=O)c3cc(Cc4n[nH]c(=O)c5ccccc45)ccc3F)C2)C1`, for which the values for the concentration giving a half-maximal response (EC50) in series [5] and in series [6] were 29.2 µM and 31.8 µM, respectively. The Activity in series [3] is given as less than 50%.
Turning to `O=C(c1cc(Cc2n[nH]c(=O)c3ccccc23)ccc1F)N1CC2(CCCCC2)C1`, the IC50 in series [1] worked out at 0.0654 µM. In addition, the Activity result in series [7] is given as “Non-Toxic”. In addition, the EC50 was 25.6 µM in series [5], 48.3 µM in series [8] and 39.9 µM in series [6].
As to `CC(C)(C)OC(=O)N1CC2(CCN2C(=O)c2cc(Cc3n[nH]c(=O)c4ccccc34)ccc2F)C1`, the IC50 in series [1] was determined as 0.877 µM. Also, the concentration for a half-maximal effect (EC50) was found to be 42.9 µM in series [5] and 35.8 µM in series [6]. Moreover, the Activity in series [3] is less than 50%.
Regarding `COC1CCN(C(=O)c2cc(Cc3n[nH]c(=O)c4ccccc34)ccc2F)CC1` [AZD2461], the half-maximal inhibitory concentration (IC50) in series [1] worked out at 0.0017 µM.
On to `O=C(c1cc(Cc2n[nH]c(=O)c3ccccc23)ccc1F)N1CC2(CCC2)C1`, for which the IC50 in series [1] came out at 0.0339 µM. The results for the Activity result in series [7] and in series [3] were “Non-Toxic” and less than 50%, respectively. The EC50 in series [5] was found to be 48.3 µM; in series [6], 49 µM.
For the compound `CC(C)(C)OC(=O)N1CCC2(CC1)CCN2C(=O)c1cc(Cc2n[nH]c(=O)c3ccccc23)ccc1F`, the half-inhibitory concentration (IC50) in series [1] amounted to 2.97 µM. Moreover, the figures for the EC50 in series [5] and in series [6] were 23.3 µM and 33.2 µM, respectively. Also, the Activity in series [3] is less than 50%.
As for `O=C(c1cc(Cc2n[nH]c(=O)c3ccccc23)ccc1F)N1CC2(COC2)C1`, the figures for the concentration giving a half-maximal response (EC50) in series [5] and in series [6] were 52.2 µM and 53.3 µM, respectively. In addition, the Activity in series [3] is listed as less than 50%.
With `O=C(C1CC1)N1CCC2(CC1)CCN2C(=O)c1cc(Cc2n[nH]c(=O)c3ccccc23)ccc1F`, the IC50 in series [1] amounted to 0.431 µM. In addition, the EC50 in series [5] worked out at 47.5 µM; in series [6], 44.4 µM. In addition, the Activity in series [3] is less than 50%.
For `O=C(c1cc(Cc2n[nH]c(=O)c3ccccc23)ccc1F)N1CCC2(CCCCC2)CC1`, the IC50 in series [1] turned out to be 0.0571 µM. Moreover, the concentration for a half-maximal effect (EC50) in series [5] and in series [6] was 41.3 µM in each case. Also, the Activity in series [3] was less than 50%.
Turning to `O=C(c1cc(Cc2n[nH]c(=O)c3ccccc23)ccc1F)N1CCC2(CCN(C(=O)C3CC3)CC2)C1`, the IC50 in series [1] turned out to be 0.225 µM. The figures for the EC50 in series [5] and in series [6] were 41.6 µM and 61 µM, respectively. In addition, the Activity in series [3] was less than 50%.
With `O=C(c1cc(Cc2n[nH]c(=O)c3ccccc23)ccc1F)N1CCC12CNC2`, the IC50 in series [1] was determined as 0.526 µM. Moreover, the Activity in series [2], in series [3] and in series [4] was less than 50% in each case.
Consider `O=C(c1cc(Cc2n[nH]c(=O)c3ccccc23)ccc1F)N1CCC2(CCCCC2)C1`, for which, in series [1], the half-maximal inhibitory concentration (IC50) was determined as 0.141 µM. Besides, the figures for the half-maximal effective concentration (EC50) in series [5], in series [8] and in series [6] were 42.7 µM, 51.6 µM and 46.8 µM, respectively.
On to `O=C(c1cc(Cc2n[nH]c(=O)c3ccccc23)ccc1F)N1CCC12CCNCC2`, for which the Activity in series [2] and in series [3] was less than 50% each time. The EC50 in series [6] was found to be 106 µM.
With `O=C(c1cc(Cc2n[nH]c(=O)c3ccccc23)ccc1F)N1CCC12CCC2`, the IC50 in series [1] is 0.0365 µM. Moreover, the EC50 in series [5] stood at 48 µM; in series [6] it was 58.3 µM. In series [3], the Activity is recorded as less than 50%.
Turning to `O=C(c1cc(Cc2n[nH]c(=O)c3ccccc23)ccc1F)N1CCC2(CCN(C(=O)C3CC3)C2)C1` (configuration not stated), in series [1], the IC50 is 2.59 µM. For the same compound, the Activity in series [2] and in series [3] was less than 50% each time. In addition, in series [6], the EC50 was determined as 70.9 µM.
For `O=C(c1cc(Cc2n[nH]c(=O)c3ccccc23)ccc1F)N1CCC2(CCNCC2)CC1`, the IC50 in series [1] came to 0.234 µM. The Activity in series [2] and in series [3] was less than 50% in each case. The EC50 in series [6] came out at 59.7 µM.
In the case of `CC(C)(C)OC(=O)N1CCC2(CC1)CN(C(=O)c1cc(Cc3n[nH]c(=O)c4ccccc34)ccc1F)C2`, the 50% effective concentration (EC50) in series [5] came out at 23.4 µM; in series [8], 49.2 µM; in series [6], 41.5 µM.
Regarding `O=C(c1cc(Cc2n[nH]c(=O)c3ccccc23)ccc1F)N1CCC2(CCNC2)C1` (configuration not stated), the concentration for half-maximal inhibition (IC50) in series [1] worked out at 1.12 µM. Also, the Activity in series [2] and in series [3] was less than 50% in each case.
In the case of `O=C(c1cc(Cc2n[nH]c(=O)c3ccccc23)ccc1F)N1CCC2(CCNCC2)C1`, the IC50 in series [1] was found to be 3.88 µM. For the same compound, the Activity in series [2], in series [3] and in series [4] was less than 50% each time.
Take `O=C(c1cc(Cc2n[nH]c(=O)c3ccccc23)ccc1F)N1CC2(CCN(C(=O)C3CC3)CC2)C1`: the IC50 in series [1] was 0.1 µM. In addition, the values for the concentration giving a half-maximal response (EC50) in series [5] and in series [6] were 49.3 µM and 57.2 µM, respectively. For the same compound, in series [3], the Activity is listed as less than 50%.
Regarding `O=C(c1cc(Cc2n[nH]c(=O)c3ccccc23)ccc1F)N1CCC2(C1)CN(C(=O)C1CC1)C2`, the half-maximal inhibitory concentration (IC50) in series [1] worked out at 2.54 µM. Further, the Activity in series [2] and in series [3] was less than 50% each time. Moreover, in series [6], the EC50 came out at 61.8 µM.
Regarding `O=C(c1cc(Cc2n[nH]c(=O)c3ccccc23)ccc1F)N1CC2(CCNCC2)C1`, the IC50 in series [1] was 1.42 µM. Moreover, the Activity in series [2] and in series [3] was less than 50% in each case. Further, the 50% effective concentration (EC50) in series [6] was 68.5 µM.
Regarding `O=C(c1cc(Cc2n[nH]c(=O)c3ccccc23)ccc1F)N1CCC12CCCCC2`, the IC50 in series [1] was determined as 0.284 µM. In addition, the half-maximal effective concentration (EC50) was 32.6 µM in series [5] and 78.8 µM in series [6]. Besides, in series [3], the Activity was less than 50%.
As to `O=C(c1cc(Cc2n[nH]c(=O)c3ccccc23)ccc1F)N1CCC2(CCC2)C1`, the IC50 in series [1] stood at 0.0324 µM. In addition, the EC50 in series [5] was determined as 45.2 µM; in series [6], 54.7 µM. Further, the Activity in series [3] is listed as less than 50%.
As to `O=C(c1cc(Cc2n[nH]c(=O)c3ccccc23)ccc1F)N1CCC2(CCCC2)C1`, the IC50 in series [1] amounted to 0.0514 µM. In addition, the 50% effective concentration (EC50) amounted to 31.7 µM in series [5] and 55.5 µM in series [6].
For `O=C(c1cc(Cc2n[nH]c(=O)c3ccccc23)ccc1F)N1CC2(CNC2)C1`, the IC50 in series [1] was 2.39 µM. In addition, the Activity in series [2], in series [3] and in series [4] was less than 50% in each case.
